L929 necroptosis: L929 zVAD cell death inhibition; actives 0.38% (n = 220,000); viability rescue, % at 10 µM; L929 zVAD necroptosis rescue, ATP luminescence, 24 h; with zVAD 60 µM;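 active = activation, scaled between plate controls, above about 75%, limit read from the data; inactive = activation under that limit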
Tb hexokinase: blocks Trypanosoma brucei hexokinase 1 activity. actives 0.11% (n = 220,000). AID 1430. recombinant TbHK1, G6PDH-coupled NADH A340. inhibition, % at 10 µM;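 active = inhibition of 50% or more in the single-dose primary screen; inactive = inhibition below 50%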
TNF death inh: inhibitors of TNF-alpha induced necroptosis in Jurkat FADD-/- cells; activation (protection from cell death), % at 10 µM; Jurkat FADD-/- TNF necroptosis rescue, ATP luminescence, 24 h; 0 = TNF only, 100 = no-TNF cells; actives 0.068% (n = 220,000);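 active = activation, meaning protection from cell death, of at least 50% relative to plate controls; inactive = activation below 50%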;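 also: necroptosis triggered by 40 ng/mL TNF-alpha added together with compound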
Lipid droplet: modulators of hepatic lipid droplet formation; AML12 mouse hepatocytes, oleate lipid droplets, BODIPY imaging; inhibition, % at 6.5 µM; actives 0.4% (n = 240,000);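 active = lipid droplet intensity inhibited by at least 50%, with more than 500 cells counted; inconclusive = wells with under 300 cells, treated as cytotoxic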
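Test system: AML12 mouse liver cells; schedule: overnight exposure; technique: high-content imaging of BODIPY-stained droplets and DAPI nuclei; read-out: % inhibition of corrected integrated BODIPY droplet signal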
PfM18AAP inh-1: blocks P. falciparum M18 aspartyl aminopeptidase. inhibition, % at 7.35 µM. recombinant PfM18AAP, H-Glu-NHMec fluorogenic cleavage. actives 1.2% (n = 290,000);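 active = inhibition above the campaign mean inhibition over all tested compounds plus 3 SD, cut at about 28% in these data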
RBBP9 inh: blocks human serine hydrolase RBBP9 | AID 1515 | actives 0.2% (n = 220,000) | recombinant RBBP9, FP-Rh probe fluorescence polarization | inhibition, % at 7.94 µM;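 active = inhibition above the campaign mean of all tested compounds plus 3 SD, cut at about 14% in these data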
Target sequence (O75884 whole entry, looked up): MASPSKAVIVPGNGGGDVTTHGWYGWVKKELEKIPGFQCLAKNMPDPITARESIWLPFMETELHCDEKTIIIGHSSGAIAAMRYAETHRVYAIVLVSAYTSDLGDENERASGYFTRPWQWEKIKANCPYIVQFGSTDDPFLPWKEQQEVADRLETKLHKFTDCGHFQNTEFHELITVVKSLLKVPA
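Measured by – fluorescence polarization · Test system – RBBP9 protein · Input – 2.5 µM RBBP9 dispensing solution, before mixing · Measure – percent inhibition from mP, scaled between DMSO and no-protein wells · Benchmarks – DMSO-treated enzyme wells and wells lacking RBBP9 · Times – preincubation 30 min plus labeling 45 min at 25 °C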
Lipid drop inh: hepatic lipid droplet formation inhibition, confirmed; shares compounds with Lipid droplet; AML12 mouse hepatocytes, BODIPY lipid droplet imaging; droplets induced with 100 µM oleic acid; inhibition, % at 5.2 µM; actives 65% (n = 870); AID 463183;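 active = inhibition of lipid droplet metric at least 50%, with more than 300 cells in each of four replicates; inconclusive = wells under 300 cells, flagged as toxic or low count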
AML12 cytotox: counter-screen for cytotoxicity in AML12 mouse hepatocytes. shares compounds with Lipid droplet. actives 3% (n = 870). DAPI nuclear morphology cytotoxicity imaging; active compounds read high; cells fed 100 µM oleate overnight. z-score at 5 µM; in the data active = z-score above about 6.3;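 also: compound exposure lasted overnight at 37 °C before fixation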
AML12 tox ATP: confirmation of cytotoxicity in AML12 mouse hepatocytes; AML12 mouse hepatocyte viability, ATP luminescence; cells loaded with 100 µM oleic acid; 530 tested, under 10 active; cytotoxicity, % at 50 µM; AID 463219; shares compounds with Lipid droplet;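 active = cytotoxicity above 50% in each of four replicates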;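 also: compound exposure lasted overnight at 37 °C before the ATP read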
PfM18AAP inh-2: PfM18AAP inhibition, confirmation. actives 28% (n = 2,400). recombinant PfM18AAP, H-Glu-NHMec fluorogenic cleavage. shares compounds with PfM18AAP inh-1. inhibition, % at 7.35 µM;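 active = mean inhibition over replicate wells above the hit cutoff set for the earlier primary screen, cut at about 29% in these data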
CTSL1 confirm: counter-screen for PFM18AAP inhibitors: confirmation of human cathepsin L inhibitors; shares compounds with PfM18AAP inh-1; purified cathepsin L1, Z-Leu-Arg-MCA fluorescence; inhibition, % at 5.96 µM; 2,400 tested, under 10 active;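 active = average inhibition across replicates above the hit cutoff set in the earlier primary screen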
Target sequence (P07711 whole entry, looked up): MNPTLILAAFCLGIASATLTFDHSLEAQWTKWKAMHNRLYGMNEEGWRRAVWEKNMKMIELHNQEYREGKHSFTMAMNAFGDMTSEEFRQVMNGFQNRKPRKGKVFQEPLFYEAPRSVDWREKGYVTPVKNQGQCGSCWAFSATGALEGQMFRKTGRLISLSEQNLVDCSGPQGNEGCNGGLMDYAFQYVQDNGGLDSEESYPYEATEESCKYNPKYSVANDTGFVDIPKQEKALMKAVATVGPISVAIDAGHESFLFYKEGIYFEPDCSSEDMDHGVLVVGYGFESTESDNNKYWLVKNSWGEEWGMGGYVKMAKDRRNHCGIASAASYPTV
A number is an active result; - = inactive; ? = inconclusive; . = no result shown. The list is not random: actives were taken first. Their share in the collection is about 2%.

SMILES	L929 necroptosis	Tb hexokinase	TNF death inh	Lipid droplet	PfM18AAP inh-1	RBBP9 inh	Lipid drop inh	AML12 cytotox	others
CC(Oc1cc(Cl)ccc1Cl)C(=O)N/N=C\c1ccnn1C (stereo unspecified)	.	-	-	-	-	-	.	.
O=C(Nc1ccc(S(=O)(=O)NCc2ccccc2)cc1)C1CCCCC1	.	.	.	-	-	.	.	.
Cc1ccc2nc(C(=O)N3CCc4c([nH]c5ccccc45)C3c3ccccn3)cn2c1 (stereo unspecified)	-	-	-	-	-	-	.	.
CC(C)(C)NC(=O)C(=O)NNC(=O)c1cccc(F)c1	-	-	-	-	-	-	.	.
C=CCc1c(C)nc(-c2ccccc2)nc1N/N=C(\C)c1ccc(N)cc1	-	-	-	-	52	-	.	.	PfM18AAP inh-2=-;CTSL1 confirm=-
CC[n+]1c(/C=C(\C)Nc2ccccc2)sc2ccccc21	-	-	-	-	-	-	.	.
COC(=O)/C(=C/c1ccc2c(c1)c1ccccc1n2C)NC(=O)c1ccccc1	-	-	-	83	-	-	80	-	AML12 tox ATP=-
CCOP(=O)(OCC)C1NC(=O)N(c2ccccc2)C1=O (stereo unspecified)	.	.	.	-	-	.	.	.
CCCNc1nc(Nc2ccc(C)cc2)nc(N2CCCC2)n1	-	-	-	-	-	-	.	.
CN(C)Cc1ccc(O)c(CCc2ccccc2)n1	-	-	-	52	-	-	-	-
CC(c1nccs1)N(C)C(=O)CCc1nnc(Cc2c[nH]c3ccccc23)o1 (stereo unspecified)	-	-	-	-	-	-	.	.
O=C(/C=C/c1cccnc1)c1ccc([N+](=O)[O-])cc1	.	.	.	-	31.7	.	.	.	PfM18AAP inh-2=-;CTSL1 confirm=-
CC(Sc1nc(NCc2ccccc2)nc(N2CCOCC2)n1)C(=O)Nc1ccccc1 (stereo unspecified)	-	-	-	59	-	-	99	-	AML12 tox ATP=-
CC(C)(C)C(=O)/C=c1\[nH]c(=O)/c(=C\c2ccc(F)cc2)s1	-	-	-	67	-	-	98	-	AML12 tox ATP=-
Cc1cc(C(=O)CSc2n[nH]c(N)n2)c(C)n1-c1ccc2c(c1)OCO2	-	-	-	-	-	-	.	.
Cc1ccc(-c2c(C(=O)NC(C)C)oc(=O)c3ccccc23)cc1	-	-	-	53	-	-	-	-
COC(=O)c1ccc(C2=NOC(C)(c3sc(-c4ccc(Cl)cc4)nc3C)C2)cc1 (stereo unspecified)	-	-	-	56	.	.	58	-	AML12 tox ATP=-
COc1ccc(C(C#N)N2CCOCC2)cc1 (stereo unspecified)	-	-	-	53	-	-	-	-
O=C(NC(=S)Nc1ccc(S(=O)(=O)Nc2ncccn2)cc1)c1ccc(Br)cc1	-	-	-	-	-	-	.	.
Cc1ccc(-c2cc(C(=O)NC3=NCCS3)c3cc(Br)ccc3n2)o1	-	-	-	107	-	-	-	-
O=C(CC1NCCNC1=O)Nc1ccc([N+](=O)[O-])cc1 (stereo unspecified)	-	-	-	-	-	-	.	.
Cn1nc(-c2ccccc2)cc1NS(=O)(=O)c1ccccc1	-	-	-	-	-	-	.	.
CCCCc1nnc(NC(=O)C2CC(=O)N(Cc3ccccc3)C2)s1 (stereo unspecified)	.	.	.	-	-	.	.	.
O=C(Cc1ccc(Cl)cc1)NCCCn1ccnc1	-	-	-	-	-	-	.	.
COC(=O)c1ccccc1NCc1cc(=O)oc2cc(O)c(O)cc12	.	.	.	-	34	.	.	.	PfM18AAP inh-2=-;CTSL1 confirm=-
SMILES	L929 necroptosis	Tb hexokinase	TNF death inh	Lipid droplet	PfM18AAP inh-1	RBBP9 inh	Lipid drop inh	AML12 cytotox	others
C=C(C)C(=O)N1CC2(CC(c3cccc(NC(=O)/C=C\C=C/C)c3)=NO2)C[C@H]1C(N)=O (stereo partly specified)	-	-	-	54	.	.	-	-
Cc1cc(NC(=O)c2sccc2C)n(-c2nc3ccccc3[nH]2)n1	-	-	-	60	-	-	83	-	AML12 tox ATP=-
COc1cc(C2Nc3ccccc3C(=O)N2c2ccccc2OC)ccc1O (stereo unspecified)	-	-	-	-	-	-	.	.
COc1ccc(-c2nc(NC(=O)Cn3ccc(C(F)(F)F)n3)sc2C)cc1	-	-	-	68	-	-	104	-	AML12 tox ATP=-
COc1ccc(C(=O)NCC(=O)OCC(=O)c2ccc3c(c2)NC(=O)CO3)cc1	-	-	-	-	-	-	.	.
CCC(Oc1ccc(C)cc1)C(=O)Nc1ccccc1C(=O)N1CCOCC1 (stereo unspecified)	.	.	.	-	-	.	.	.
CCC(=O)/C=C1/Sc2ccc(OC)cc2N1CC	-	-	-	.	-	-	.	.
CCc1ccc(NC2=CC(=O)CC(C)(C)C2)cc1	.	.	.	-	-	.	.	.
COc1ccc(C2(c3ccc(OC)cc3)NC(=O)N(CC(=O)Nc3ccc(OC)c(OC)c3)C2=O)cc1	.	.	.	52	-	.	74	-	AML12 tox ATP=-
C=CCOc1ccc(-c2nc3c(c(=O)[nH]c(=O)n3Cc3ccccc3)n2CCCOC)cc1	.	.	.	56	-	.	65	-	AML12 tox ATP=-
O=C(CSc1ncn[nH]1)Nc1nc(-c2ccccc2)ns1	-	-	-	-	81.8	-	.	.	PfM18AAP inh-2=84.8;CTSL1 confirm=-
Cc1ccc(/C=N/n2c(-c3ccccc3)n[nH]c2=S)cc1	.	.	.	-	-	.	.	.
COc1ccc(C(=O)Nc2sc3c(c2C(=O)NCc2ccco2)CCCC3)cc1OC	-	-	-	69	-	-	105	-	AML12 tox ATP=-
CCCOC(=O)Nc1ccc(S(=O)(=O)Nc2ncccn2)cc1	-	-	-	-	-	-	.	.
O=c1oc2cc(O)c(Cl)cc2c2ccccc12	-	-	-	-	-	-	.	.
C/C(=C\c1cccc(Cl)c1Cl)C(=O)c1c(C)cc(C)[nH]c1=O	.	.	.	52	-	.	-	-
Cc1cccc(NC(=O)Cc2coc3ccc4ccccc4c23)n1	-	-	-	57	-	-	88	-	AML12 tox ATP=-
COc1ccc(-n2c(SCC(=O)C(C)(C)C)nc3c(sc(=S)n3-c3ccccc3)c2=O)c(OC)c1	.	.	.	-	37	.	.	.	PfM18AAP inh-2=-;CTSL1 confirm=-
CCOc1ccc2c(c1)-c1c(ssc1=S)C(C)(C)N2C	-	-	-	57	33	-	102	-	AML12 tox ATP=-;PfM18AAP inh-2=-;CTSL1 confirm=-
